In brackets after ≈: the same amount, converted by molar mass. Activity calls are given as the source filed them. The calls are words filed in the database; no cut-off is given here.
Tests used:
Staphylococcus aureus [1] = assay: Antibacterial activity against Staphylococcus aureus ATCC 29213 after 20 hrs by CLSI based-broth microdilution method; assay type: functional
How it was run: (§1)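 Broth microdilution in cation-adjusted Mueller-Hinton broth. Two-fold serial dilutions from 256 μg/mL down to 0.5 μg/mL. Inoculum approx. 5 × 10^5 CFU/mL. Incubated 20 h at 37 °C. MIC taken as the lowest concentration with no observable growth.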

Staphylococcus aureus [2] = assay: Antibacterial activity against Staphylococcus aureus ATCC 25923 after 20 hrs by CLSI based-broth microdilution method; assay type: functional; how it was run: as §1
Streptococcus pneumoniae = assay: Antibacterial activity against Streptococcus pneumoniae ATCC 49619 after 20 hrs by CLSI based-broth microdilution method; assay type: functional
How it was run: (§2)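 Streptococci tested in Brain Heart Infusion broth. Two-fold dilutions from 256 to 0.5 μg/mL, inoculum approx. 5 × 10^5 CFU/mL. Incubated 20 h at 37 °C. MIC is the lowest concentration without visible growth.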

Clostridioides difficile [3] = assay: Antibacterial activity against Clostridium difficile ribotype 027 assessed as reduction in bacterial toxin B production at sub-inhibitory concentration incubated for 48 hrs under anaerobic condition by ELISA; assay type: functional, organism-based
How it was run: (§3)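 Incubated anaerobically at 37 °C for 48 h. Supernatants cleared at 10,000 × g for 2 min. TcdA and TcdB quantified by commercial ELISA, normalized to drug-free control. Duplicate, with technical and biological repeats.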

Clostridioides difficile [4] = assay: Antibacterial activity against Clostridium difficile ribotype 027 assessed as reduction in bacterial toxin A production at sub-inhibitory concentration incubated for 48 hrs under anaerobic condition by ELISA; assay type: functional, organism-based; how it was run: as §3
Clostridioides difficile [5] = assay: Antibacterial activity against Clostridium difficile ATCC 9689 assessed as reduction in bacterial toxin A production at sub-inhibitory concentration incubated for 48 hrs under anaerobic condition by ELISA; assay type: functional, organism-based; settings: ATCC 9689 = DSM 1296; how it was run: as §3
Clostridioides difficile [6] = assay: Antibacterial activity against Clostridium difficile ribotype 002 assessed as reduction in bacterial toxin A production at sub-inhibitory concentration incubated for 48 hrs under anaerobic condition by ELISA; assay type: functional, organism-based; how it was run: as §3
Clostridioides difficile [7] = assay: Antibacterial activity against Clostridium difficile ribotype 002 assessed as reduction in bacterial toxin B production at sub-inhibitory concentration incubated for 48 hrs under anaerobic condition by ELISA; assay type: functional, organism-based; how it was run: as §3
Clostridioides difficile [8] = assay: Antibacterial activity against Clostridium difficile ATCC 9689 assessed as reduction in bacterial toxin B production at sub-inhibitory concentration incubated for 48 hrs under anaerobic condition by ELISA; assay type: functional, organism-based; settings: ATCC 9689 = DSM 1296; how it was run: as §3
[9] = Antibacterial activity against Staphylococcus saprophyticus ATCC 15305 after 20 hrs by CLSI based-broth microdilution method; assay type: functional, Staphylococcus saprophyticus subsp. saprophyticus; how it was run: as §1
Enterococcus faecalis = assay: Antibacterial activity against Enterococcus faecalis ATCC 19433 after 20 hrs by CLSI based-broth microdilution method; assay type: functional
How it was run: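 Broth microdilution MIC. Two-fold serial dilutions from 256 μg/mL down to 0.5 μg/mL. Inoculum approx. 5 × 10^5 CFU/mL. Read after 20 h at 37 °C. MIC is the lowest concentration with no observable growth.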

[10] = tested on: Staphylococcus epidermidis; assay: Antibacterial activity against Staphylococcus epidermidis ATCC 12228 after 20 hrs by CLSI based-broth microdilution method; assay type: functional; how it was run: as §1
Clostridioides difficile [11] = assay: Antibacterial activity against Clostridium difficile ribotype 027 measured after 48 hrs under anaerobic condition by CLSI based-broth microdilution method; assay type: functional
How it was run: (§4)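 Compounds dissolved in DMSO. Media pre-reduced 3 h in an anaerobic chamber. Colonies from overnight anaerobic GAM agar grown to early log phase in BHI plus 0.5% w/v yeast extract and 0.05% L-cysteine. Adjusted to 0.5 McFarland, diluted 100 μL into 15 mL. Mixed 1:1 with serially diluted agents. Incubated anaerobically at 37 °C, growth read at 48 h, triplicate.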

Streptococcus pyogenes = assay: Antibacterial activity against Streptococcus pyogenes ATCC 19615 after 20 hrs by CLSI based-broth microdilution method; assay type: functional; how it was run: as §2
Clostridioides difficile [12] = assay: Antibacterial activity against Clostridium difficile ribotype 002 measured after 48 hrs under anaerobic condition by CLSI based-broth microdilution method; assay type: functional; how it was run: as §4
Clostridioides difficile [13] = assay: Antibacterial activity against Clostridium difficile ATCC 9689 after measured 48 hrs under anaerobic condition by CLSI based-broth microdilution method; assay type: functional; settings: ATCC 9689 = DSM 1296; how it was run: as §4
Streptococcus agalactiae = assay: Antibacterial activity against Streptococcus agalactiae ATCC 12386 after 20 hrs by CLSI based-broth microdilution method; assay type: functional; how it was run: as §2
Staphylococcus aureus [14] = assay: Inhibition of RNA polymerase in Staphylococcus aureus ATCC 29213 assessed as reduction in total RNA level at 1/4 to 1/8 times MIC by fluorimetric method
How it was run: (§5)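 S. aureus ATCC 29213 master culture started at OD600 0.1 at 37 °C with shaking at 175 rpm. At OD600 0.2 it was split and given compound or control at ¼ and ⅛ MIC, plus a drug-free culture. Cells harvested when the control reached OD600 0.6, with volumes normalized to OD600 0.6 equivalent. DNA and RNA measured by Qubit fluorometry, protein by BCA; triplicate.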

Staphylococcus aureus [15] = assay: Inhibition of RNA polymerase in Staphylococcus aureus ATCC 29213 assessed as reduction in total protein level at 1/4 to 1/8 times MIC by fluorimetric method
Staphylococcus aureus [16] = assay: Inhibition of RNA polymerase in Staphylococcus aureus ATCC 29213 assessed as total DNA level at 1/4 to 1/8 times MIC by fluorimetric method; how it was run: as §5

Row | SMILES | MIC (Staphylococcus aureus [1]) [µg/mL] | MIC (Staphylococcus aureus [2]) [µg/mL] | MIC (Streptococcus pneumoniae) [µg/mL] | also measured
1 | COc1ccccc1C(=O)c1ccc(Sc2ccc(Cl)c(Cl)c2)c([N+](=O)[O-])c1 | > 256 | > 256 | > 256 | –
2 | O=C(O)c1ccc(Cl)cc1Cc1ccc(Sc2ccc(Cl)c(Cl)c2)c([N+](=O)[O-])c1 | 8 (≈ 17.1 µM) | 8 (≈ 17.1 µM) | 2 (≈ 4.27 µM) | –
3 | COc1ccc(C(=O)O)c(Cc2ccc(Sc3ccc(Cl)c(Cl)c3)c([N+](=O)[O-])c2)c1 | 8 (≈ 17.2 µM) | 16 (≈ 34.5 µM) | 8 (≈ 17.2 µM) | –
4 | O=C(O)c1ccc(Cl)cc1C(=O)c1ccc(Sc2ccc(Cl)c(Cl)c2)c([N+](=O)[O-])c1 | 8 (≈ 16.6 µM) | 8 (≈ 16.6 µM) | 8 (≈ 16.6 µM) | –
5 | O=C(O)c1ccc(C(F)(F)F)cc1Cc1ccc(Sc2ccc(Cl)c(Cl)c2)c([N+](=O)[O-])c1 | – | – | 1 (≈ 1.99 µM) | –
6 | COc1ccccc1Cc1ccc(Sc2ccc(Cl)c(Cl)c2)c([N+](=O)[O-])c1 | > 256 | > 256 | > 256 | –
7 | Cc1ccc(C(=O)O)c(Cc2ccc(Sc3ccc(Cl)c(Cl)c3)c([N+](=O)[O-])c2)c1 | 4 (≈ 8.92 µM) | 4 (≈ 8.92 µM) | 4 (≈ 8.92 µM) | –
8 | O=C(O)c1ccccc1C(=O)c1ccc(Sc2ccc(Cl)c(Cl)c2)c([N+](=O)[O-])c1 | 16 (≈ 35.7 µM) | 16 (≈ 35.7 µM) | 8 (≈ 17.8 µM) | –
9 | CCc1c(Cl)c(O)c(Cl)c(O)c1C(=O)O[C@H]1[C@H](O)[C@H](OC)[C@H](OC/C2=C\C=C\C[C@H](O)/C(C)=C/[C@H](CC)[C@@H](O[C@@H]3OC(C)(C)[C@@H](OC(=O)C(C)C)[C@H](O)[C@@H]3O)/C(C)=C/C(C)=C/C[C@@H]([C@@H](C)O)OC2=O)O[C@@H]1C | – | – | – | Activity (Clostridioides difficile [3]): Dose-dependent effect; Activity (Clostridioides difficile [4]): Dose-dependent effect; Activity (Clostridioides difficile [5]): Dose-dependent effect; Activity (Clostridioides difficile [6]): Dose-dependent effect; Activity (Clostridioides difficile [7]): Dose-dependent effect; Activity (Clostridioides difficile [8]): Dose-dependent effect
10 | O=C(O)c1ccc(F)cc1Cc1ccc(Sc2ccc(Cl)c(Cl)c2)c([N+](=O)[O-])c1 | 8 (≈ 17.7 µM) | 8 (≈ 17.7 µM) | 4 (≈ 8.84 µM) | –
11 | O=C(O)c1cccc(C(=O)c2ccc(Sc3ccc(Cl)c(Cl)c3)c([N+](=O)[O-])c2)c1 | 32 (≈ 71.4 µM) | > 256 | > 256 | –
12 | O=C(O)c1cccc(Cc2ccc(Sc3ccc(Cl)c(Cl)c3)c([N+](=O)[O-])c2)c1 | > 256 | > 256 | > 256 | –
13 | O=C(O)c1ccccc1Cc1ccc(Sc2ccc(Cl)c(Cl)c2)c([N+](=O)[O-])c1 | 16 (≈ 36.8 µM) | 16 (≈ 36.8 µM) | 16 (≈ 36.8 µM) | –
14 | CN[C@H](CC(C)C)C(=O)N[C@H]1C(=O)N[C@@H](CC(N)=O)C(=O)N[C@H]2C(=O)N[C@H]3C(=O)N[C@H](C(=O)N[C@H](C(=O)O)c4cc(O)cc(O)c4-c4cc3ccc4O)[C@H](O)c3ccc(c(Cl)c3)Oc3cc2cc(c3O[C@@H]2O[C@H](CO)[C@@H](O)[C@H](O)[C@H]2O[C@H]2C[C@](C)(N)[C@H](O)[C@H](C)O2)Oc2ccc(cc2Cl)[C@H]1O [VANCOMYCIN] | – | – | – | MIC [9]: 0.25 µg/mL (≈ 0.173 µM); Activity (Clostridioides difficile [3]): inactive; MIC (Enterococcus faecalis): 1 µg/mL (≈ 0.69 µM); Activity (Clostridioides difficile [4]): inactive; MIC [10]: 0.5 µg/mL (≈ 0.345 µM); MIC (Clostridioides difficile [11]): 2 µg/mL (≈ 1.38 µM); Activity (Clostridioides difficile [5]): inactive; MIC (Streptococcus pyogenes): 1 µg/mL (≈ 0.69 µM); MIC (Clostridioides difficile [12]): 2 µg/mL (≈ 1.38 µM); Activity (Clostridioides difficile [6]): inactive; Activity (Clostridioides difficile [7]): inactive; MIC (Clostridioides difficile [13]): 4 µg/mL (≈ 2.76 µM); MIC (Streptococcus agalactiae): 2 µg/mL (≈ 1.38 µM); Activity (Clostridioides difficile [8]): inactive
15 | COc1ccc(C(=O)O)c(C(=O)c2ccc(Sc3ccc(Cl)c(Cl)c3)c([N+](=O)[O-])c2)c1 | 8 (≈ 16.7 µM) | 16 (≈ 33.5 µM) | 8 (≈ 16.7 µM) | –
16 | O=C(O)c1cc(C(F)(F)F)ccc1Cc1ccc(Sc2ccc(Cl)c(Cl)c2)c([N+](=O)[O-])c1 | 8 (≈ 15.9 µM) | – | 2 (≈ 3.98 µM) | –
17 | O=C(O)c1cc(Cl)ccc1C(=O)c1ccc(Sc2ccc(Cl)c(Cl)c2)c([N+](=O)[O-])c1 | 4 (≈ 8.29 µM) | 8 (≈ 16.6 µM) | 8 (≈ 16.6 µM) | –
18 | O=C(O)c1ccc(F)cc1C(=O)c1ccc(Sc2ccc(Cl)c(Cl)c2)c([N+](=O)[O-])c1 | 8 (≈ 17.2 µM) | 16 (≈ 34.3 µM) | 8 (≈ 17.2 µM) | –
19 | Nc1ccccc1Sc1ccc(C(=O)c2ccccc2C(=O)O)cc1[N+](=O)[O-] | – | – | 256 (≈ 649 µM) | –
20 | O=C(O)c1cc(Cl)ccc1Cc1ccc(Sc2ccc(Cl)c(Cl)c2)c([N+](=O)[O-])c1 | 8 (≈ 17.1 µM) | 8 (≈ 17.1 µM) | 4 (≈ 8.53 µM) | –
21 | CO[C@H]1/C=C/O[C@@]2(C)Oc3c(C)c(O)c4c(O)c(c(/C=N/N5CCN(C)CC5)c(O)c4c3C2=O)NC(=O)/C(C)=C\C=C\[C@H](C)[C@H](O)[C@@H](C)[C@@H](O)[C@@H](C)[C@H](OC(C)=O)[C@@H]1C | – | – | – | inhibition (Staphylococcus aureus [14]): Active; inhibition (Staphylococcus aureus [15]): inactive; inhibition (Staphylococcus aureus [16]): inactive
22 | O=C(O)c1cc(C(F)(F)F)ccc1C(=O)c1ccc(Sc2ccc(Cl)c(Cl)c2)c([N+](=O)[O-])c1 | 8 (≈ 15.5 µM) | 16 (≈ 31 µM) | 4 (≈ 7.75 µM) | –

Reference: ChEMBL document CHEMBL4706572, “Benzyl and benzoyl benzoic acid inhibitors of bacterial RNA polymerase-sigma factor interaction” (Eur J Med Chem, 2020)
